Experiments:
[1] = Lipophilicity, log P of the compound; type: physicochemical; settings: octanol/water
[2] = Antioxidant activity against superoxide dismutase like activity after 15 mins by NBT spectrometric assay; type: functional
How it was run: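 Superoxide-scavenging (SOD-like) activity by NBT method, run in triplicate. Mix of 2.1 ml 0.2 M Tris buffer and 1 ml NBT with test solution, held on ice 15 min. KO₂ (1.5 ml) then added with stirring. Absorbance at 560 nm read every 30 s over 5 min. Ascorbic acid as standard.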

BXPC-3 = assay: Cytotoxicity against human BxPC3 cells expressing COX2 after 24 hrs by MTT assay; type: functional, cell-based; settings: BXPC-3, 24 h
How it was run: (§1)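 Cells grown at 37 °C, 5% CO₂, with penicillin (50 U/ml), streptomycin and 10% fetal calf serum; lines STR-authenticated. 3 × 10³ cells seeded per well. Compounds in DMSO added 24 h after seeding. Eight replicate wells per treatment; experiments repeated at least three times. End-point: MTT 0.5 mg/ml, 2 h at 37 °C, then DMSO 30 min at room temperature; absorbance read.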

BT-20 = assay: Cytotoxicity against human estrogen receptor-deficient BT20 cells after 24 hrs by MTT assay; type: functional, cell-based; settings: BT-20, 24 h; how it was run: as §1

In the case of O=C(/C=C/c1ccc(O)c(O)c1O)c1ccccc1O, the logP [1] is reported as 2.03, the IC50 [2] is reported as 13.7 µM and the IC50 (BXPC-3) is reported as 213 µM. For the same molecule, the IC50 (BT-20) was 61.7 µM.
For O=C(/C=C/c1ccc(F)c(F)c1)c1ccccc1O, the logP [1] was 3.51, the IC50 [2] was 5.68 µM and the IC50 (BXPC-3) was 26.7 µM. It also gave an IC50 (BT-20) of 32.8 µM.
Work on O=C(/C=C/c1ccc(F)c(F)c1F)c1ccccc1O yielded a logP [1] of 3.67, an IC50 [2] of 7.31 µM and an IC50 (BXPC-3) of 34.7 µM. The IC50 (BT-20) was 56.6 µM.
For O=C(/C=C/c1ccc(F)cc1F)c1ccccc1O, the logP [1] was 3.51, the IC50 [2] was 5.27 µM and the IC50 (BXPC-3) was 18.7 µM. It also gave an IC50 (BT-20) of 26.4 µM.
For O=C(/C=C/c1ccccc1)c1ccccc1 [CHALCONE], the logP [1] was 3.2.
Work on O=C(/C=C/c1ccc(O)cc1O)c1ccccc1O yielded a logP [1] of 2.42, an IC50 [2] of 6.07 µM and an IC50 (BXPC-3) of 68.6 µM. The IC50 (BT-20) was 52.9 µM.
With O=C1O[C@H]([C@@H](O)CO)C(O)=C1O [ASCORBIC ACID] the IC50 [2] was 5.43 µM.
Molecule O=C(/C=C/c1ccc(O)c(O)c1)c1ccccc1O has a logP [1] of 2.42, an IC50 [2] of 9.23 µM and an IC50 (BXPC-3) of 78.3 µM. It also gave an IC50 (BT-20) of 63.9 µM.
